In ChEMBL document CHEMBL4373701, “Semisynthetic Derivatives of Fradcarbazole A and Their Cytotoxicity against Acute Myeloid Leukemia Cell Lines” (J Nat Prod, 2019):
Active and inactive are the calls of the source. The rule behind the calls is not given here.

Tests used:
HL-60 = assay: Antiproliferative activity against human HL60 cells measured after 72 hrs by Celltiter-Glo assay; format: functional, cell-based; conditions: HL-60, 72 h
PBMC = assay: Cytotoxicity against human PBMC cells measured after 72 hrs by Celltiter-Glo assay; format: ADME, cell-based
K562 = assay: Antiproliferative activity against human K562 cells measured after 72 hrs by Celltiter-Glo assay; format: functional, cell-based; conditions: K562, 72 h
MV4-11 [1] = assay: Antiproliferative activity against human MV4-11 cells measured after 72 hrs by Celltiter-Glo assay; format: functional, cell-based; conditions: MV4-11, 72 h
MV4-11 [2] = assay: Induction of apoptotic cell death in human MV4-11 cells at 0.3 uM after 24 hrs by DAPI-based TUNEL assay; format: functional
Summary of the method: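 MV4-11 cells held at 0.3 μM for 24 h, then processed with a one-step TUNEL kit. DNA counterstained with DAPI. Green apoptotic cells seen by fluorescence microscopy, excitation 450−500 nm, emission 515−565 nm.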

MV4-11 [3] = assay: Cell cycle arrest in human MV4-11 cells assessed as accumulation at G0/G1 phase at 0.6 uM after 24 hrs by propidium iodide/RNase A staining based FACScalibur flow cytometry analysis (reference value: 50.04 %); format: functional
MV4-11 [4] = assay: Cell cycle arrest in human MV4-11 cells assessed as accumulation at G0/G1 phase at 0.3 uM after 24 hrs by propidium iodide/RNase A staining based FACScalibur flow cytometry analysis (reference value: 50.04 %); format: functional
MV4-11 [5] = assay: Cell cycle arrest in human MV4-11 cells assessed as accumulation at G2/M phase at 0.6 uM after 24 hrs by propidium iodide/RNase A staining based FACScalibur flow cytometry analysis (reference value: 10.58 %); format: functional
MV4-11 [6] = assay: Cell cycel arrest in human MV4-11 cells assessed as decrease in CDK2 expression at 0.15 to 0.6 uM after 24 hrs by Western blot analysis; format: functional, cell-based
Summary of the method: (§1)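 MV4-11 cells (RPMI-1640, 10% FBS, 37 °C, 5% CO2) exposed 24 h to 0.15, 0.3 or 0.6 μM. Lysed in RIPA buffer, protein measured by BCA, 40 μg run on SDS-PAGE and blotted to nitrocellulose. Primary antibodies overnight at 4 °C, HRP anti-rabbit IgG secondary 1 h at rt. Bands detected by ECL.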

MV4-11 [7] = assay: Cell cycle arrest in human MV4-11 cells assessed as accumulation at G2/M phase at 0.15 uM after 24 hrs by propidium iodide/RNase A staining based FACScalibur flow cytometry analysis (reference value: 10.58 %); format: functional
MV4-11 [8] = assay: Cell cycle arrest in human MV4-11 cells assessed as accumulation at G0/G1 phase at 0.15 uM after 24 hrs by propidium iodide/RNase A staining based FACScalibur flow cytometry analysis (reference value: 50.04 %); format: functional
MV4-11 [9] = assay: Cell cycle arrest in human MV4-11 cells assessed as accumulation at S phase at 0.6 uM after 24 hrs by propidium iodide/RNase A staining based FACScalibur flow cytometry analysis (reference value: 29.92 %); format: functional
MV4-11 [10] = assay: Cell cycle arrest in human MV4-11 cells assessed as accumulation at S phase at 0.3 uM after 24 hrs by propidium iodide/RNase A staining based FACScalibur flow cytometry analysis (reference value: 29.92 %); format: functional
MV4-11 [11] = assay: Induction of apoptosis in human MV4-11 cells assessed as decrease in phosphorylated-FLT3 expression after 24 hrs by Western blot analysis; format: functional, cell-based; summary of the method: as §1
MV4-11 [12] = assay: Induction of apoptosis in human MV4-11 cells assessed as decrease in c-kit expression after 24 hrs by Western blot analysis; format: functional, cell-based; summary of the method: as §1
MV4-11 [13] = assay: Induction of apoptosis in human MV4-11 cells assessed as decrease in FLT3 expression after 24 hrs by Western blot analysis; format: functional, cell-based; summary of the method: as §1
MV4-11 [14] = assay: Cell cycle arrest in human MV4-11 cells assessed as accumulation at S phase at 0.15 uM after 24 hrs by propidium iodide/RNase A staining based FACScalibur flow cytometry analysis (reference value: 29.92 %); format: functional
MV4-11 [15] = assay: Cell cycle arrest in human MV4-11 cells assessed as accumulation at G2/M phase at 0.3 uM after 24 hrs by propidium iodide/RNase A staining based FACScalibur flow cytometry analysis (reference value: 10.58 %); format: functional

| IC50 (HL-60) | IC50 (K562) | IC50 (MV4-11 [1]) | SMILES | IC50 (PBMC) | other results |
| --- | --- | --- | --- | --- | --- |
| > 10 µM | > 10 µM | 0.36 µM | CO[C@@H]1[C@H](N(C)c2ncc(-c3c[nH]c4ccccc34)s2)C[C@H]2O[C@]1(C)n1c3ccccc3c3c4c(c5c6cc(Br)ccc6n2c5c31)C(=O)NC4 | > 10 µM | – |
| > 10 µM | > 10 µM | 0.51 µM | COc1ccc2[nH]cc(-c3cnc(N(C)[C@@H]4C[C@H]5O[C@@](C)([C@@H]4OC)n4c6ccccc6c6c7c(c8c9cc(Br)ccc9n5c8c64)C(=O)NC7)s3)c2c1 | > 10 µM | – |
| > 10 µM | > 10 µM | 0.32 µM | CO[C@@H]1[C@H](N(C)c2ncc(-c3c[nH]c4ccc(F)cc34)s2)C[C@H]2O[C@]1(C)n1c3ccccc3c3c4c(c5c6cc(Cl)ccc6n2c5c31)C(=O)NC4 | > 10 µM | Activity (MV4-11 [2]): Active; Activity (MV4-11 [3]): 87.75%; Activity (MV4-11 [4]): 72.68%; Activity (MV4-11 [5]): 0.45%; Activity (MV4-11 [6]): Active; Activity (MV4-11 [7]): 10.04%; Activity (MV4-11 [8]): 60.59%; Activity (MV4-11 [9]): 10.18%; Activity (MV4-11 [10]): 9.23%; Activity (MV4-11 [11]): Dose-dependent effect; Activity (MV4-11 [12]): Dose-dependent effect; Activity (MV4-11 [13]): Dose-dependent effect; Activity (MV4-11 [14]): 20.19%; Activity (MV4-11 [15]): 6.6% |
| > 10 µM | > 10 µM | 0.96 µM | CO[C@@H]1[C@H](N(C)c2ncc(-c3c[nH]c4ccc(F)cc34)s2)C[C@H]2O[C@]1(C)n1c3ccccc3c3c4c(c5c6cc(Br)ccc6n2c5c31)C(=O)NC4 | > 10 µM | – |
| > 10 µM | > 10 µM | 0.51 µM | CO[C@@H]1[C@H](N(C)c2ncc(-c3c[nH]c4ccc(F)cc34)s2)C[C@H]2O[C@]1(C)n1c3ccccc3c3c4c(c5c6ccccc6n2c5c31)C(=O)NC4 | > 10 µM | – |
| > 10 µM | > 10 µM | 0.42 µM | CO[C@@H]1[C@H](N(C)c2ncc(-c3c[nH]c4ccc(Cl)cc34)s2)C[C@H]2O[C@]1(C)n1c3ccccc3c3c4c(c5c6ccccc6n2c5c31)C(=O)NC4 | > 10 µM | – |
| > 10 µM | > 10 µM | 0.44 µM | COc1ccc2[nH]cc(-c3cnc(N(C)[C@@H]4C[C@H]5O[C@@](C)([C@@H]4OC)n4c6ccccc6c6c7c(c8c9cc(Cl)ccc9n5c8c64)C(=O)NC7)s3)c2c1 | > 10 µM | – |
| > 10 µM | > 10 µM | 0.41 µM | CO[C@@H]1[C@H](N(C)c2ncc(-c3c[nH]c4ccc(Br)cc34)s2)C[C@H]2O[C@]1(C)n1c3ccccc3c3c4c(c5c6ccccc6n2c5c31)C(=O)NC4 | > 10 µM | – |
| > 10 µM | > 10 µM | 0.43 µM | CO[C@@H]1[C@H](N(C)c2ncc(-c3c[nH]c4ccc(Br)cc34)s2)C[C@H]2O[C@]1(C)n1c3ccccc3c3c4c(c5c6cc(Cl)ccc6n2c5c31)C(=O)NC4 | > 10 µM | – |
| > 10 µM | > 10 µM | 0.59 µM | CO[C@@H]1[C@H](N(C)c2ncc(-c3c[nH]c4ccc(Cl)cc34)s2)C[C@H]2O[C@]1(C)n1c3ccccc3c3c4c(c5c6cc(Cl)ccc6n2c5c31)C(=O)NC4 | > 10 µM | – |
| > 10 µM | > 10 µM | 0.56 µM | CO[C@@H]1[C@H](N(C)c2ncc(-c3c[nH]c4ccccc34)s2)C[C@H]2O[C@]1(C)n1c3ccccc3c3c4c(c5c6cc(Cl)ccc6n2c5c31)C(=O)NC4 | > 10 µM | – |
| > 10 µM | > 10 µM | 0.7 µM | CO[C@@H]1[C@H](N(C)c2ncc(-c3c[nH]c4ccc(Cl)cc34)s2)C[C@H]2O[C@]1(C)n1c3ccccc3c3c4c(c5c6cc(Br)ccc6n2c5c31)C(=O)NC4 | > 10 µM | – |
| > 10 µM | > 10 µM | 0.39 µM | CO[C@@H]1[C@H](N(C)c2ncc(-c3c[nH]c4ccc(Br)cc34)s2)C[C@H]2O[C@]1(C)n1c3ccccc3c3c4c(c5c6cc(Br)ccc6n2c5c31)C(=O)NC4 | > 10 µM | – |
| > 10 µM | > 10 µM | 0.4 µM | CO[C@@H]1[C@H](N(C)c2ncc(-c3c[nH]c4ccccc34)s2)C[C@H]2O[C@]1(C)n1c3ccccc3c3c4c(c5c6ccccc6n2c5c31)C(=O)NC4 | > 10 µM | – |
| > 10 µM | > 10 µM | 0.36 µM | COc1ccc2[nH]cc(-c3cnc(N(C)[C@@H]4C[C@H]5O[C@@](C)([C@@H]4OC)n4c6ccccc6c6c7c(c8c9ccccc9n5c8c64)C(=O)NC7)s3)c2c1 | > 10 µM | – |
